These results are taken from ChEMBL document CHEMBL1121813, “Dihydrochalcone sweeteners. A study of the atypical temporal phenomena” (1981).

Each structure is given as a SMILES string.

Holding throughout (assay type): functional
The species named for assay [1] is Homo sapiens. The assay is described as follows: Sour character at a concentration of 251 ppm (mean value). Put shortly:
(§1)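 Trained human sensory panel (Swartz method) tasted dilute aqueous solutions of the compounds, which had to be ≥95 weight percent pure and free of mutagenicity and toxicity. Taste character is reported as the mean value with 2S_m limits. Data deviating excessively at the 95% confidence level were rejected by the t-value method.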

Assay [2] is filed under the species Homo sapiens. The assay can be described thus: Percentage of judgments reporting an aftertaste at a concentration of 251 ppm and character thereof. The procedure, abridged:
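Trained human sensory panel; compounds tasted in aqueous solution. Before panel work, compounds had to be ≥95 weight percent pure (HPLC, proton titration, Karl Fischer) and free of mutagenicity (five Salmonella typhimurium strains, ± microsomal activation) and single oral dose mouse toxicity. Value is the percentage of judgments reporting an aftertaste, with its character recorded as sweet, bitter or bitter-sweet.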

The species entered for assay [3] is Homo sapiens. The assay is described as follows: Intensity calculated on a weight basis relative to an 85500 ppm sucrose solution at a concentration of 251 ppm (mean value). The procedure, abridged: (§2)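 Trained human panel tasted aqueous solutions of purity-checked (≥95 weight percent) compounds cleared for mutagenicity and mouse oral toxicity. Weight-basis intensity I_w = perceived intensity × (85500 ppm sucrose / compound concentration in ppm). The mean is reported with 2S_m limits; data deviating excessively at 95% confidence were rejected by the t-value method.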

Assay [4] is filed under the species Homo sapiens. The assay can be described thus: Bitter character at a concentration of 251 ppm (mean value). Put shortly:
(§3)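 Trained human panel tasted aqueous solutions. Each judge reported whether there was an aftertaste and its character (sweet, bitter or bitter-sweet). The value is the percentage of judgments reporting a bitter aftertaste.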

The species entered for assay [5] is Homo sapiens. The assay can be described thus: Experimentally determined perceived intensity of compound at a concentration of 251 ppm (mean value). Put shortly: (§4)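 Trained human sensory panel of judges tasted aqueous solutions of the compound. Samples had to be ≥95 weight % pure (HPLC, proton titration, Karl Fischer), non-mutagenic in five Salmonella typhimurium strains with and without microsomal activation, and non-toxic in a single-oral-dose mouse test. Perceived intensity (Ip) was read from time–intensity curves at 4- or 6-s intervals and averaged. Outliers at the 95% level were rejected by t-value. Values reported as mean (2Sm).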

For assay [6], the species on record is Homo sapiens. The assay is described as follows: Number of taste judgments per compound.
For assay [7], the species on record is Homo sapiens. The assay is described as follows: Sweet / Bitter character at a concentration of 251 ppm (mean value); […].
The species entered for assay [8] is Homo sapiens. The assay can be described thus: Sweet character at a concentration of 251 ppm (mean value). Put shortly:
as §1

The species named for assay [9] is Homo sapiens. The assay is described as follows: Intensity calculated on a molar basis relative to a 0.25 M sucrose solution at a concentration of 251 ppm (mean value). The procedure, abridged: (§5)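 Trained human judges tasted aqueous solutions of the test compound; compounds were first required to be ≥95 weight percent pure and free of mutagenicity (five Salmonella typhimurium strains, ± microsomal activation) and of single oral dose mouse toxicity. Molar intensity I_m = perceived intensity × (0.25 M sucrose / compound molar concentration). The mean is reported with 2S_m limits; outliers were rejected at 95% confidence by t-value.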

The species named for assay [10] is Homo sapiens. The assay can be described thus: Salty character at a concentration of 251 ppm (mean value). Put shortly:
as §1

For assay [11], the species on record is Homo sapiens. The assay is described as follows: Other taste character at a concentration of 251 ppm (mean value). Put shortly: as §1
The species entered for assay [12] is Homo sapiens. The assay can be described thus: Percentage of judgments reporting an aftertaste at a concentration of 251 ppm and character thereof; Bitter. Put shortly: (§6)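 Trained judges tasted aqueous solutions of the compounds, which had to be ≥95 weight percent pure and to have passed mutagenicity and single oral dose toxicity screening. The value is the percentage of panel judgments reporting an aftertaste. Where given, its character is recorded as sweet, bitter or bitter-sweet.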

The species named for assay [13] is Homo sapiens. The assay is described as follows: Sweet / Bitter character at a concentration of 251 ppm (mean value).
The species entered for assay [14] is Homo sapiens. The assay can be described thus: Sour character at a concentration of 250 ppm (mean value). The procedure, abridged: as §1
For assay [15], the species on record is Homo sapiens. The assay is described as follows: Intensity calculated on a weight basis relative to an 85500 ppm sucrose solution at a concentration of 250 ppm (mean value). Put shortly: as §2
The species named for assay [16] is Homo sapiens. The assay is described as follows: Bitter character at a concentration of 250 ppm (mean value). Put shortly:
as §3

The species entered for assay [17] is Homo sapiens. The assay can be described thus: Experimentally determined perceived intensity of compound at a concentration of 250 ppm (mean value). Put shortly: as §4
Assay [18] is filed under the species Homo sapiens. The assay can be described thus: Sweet / Bitter character at a concentration of 250 ppm (mean value); 92/8.
The species named for assay [19] is Homo sapiens. The assay is described as follows: Sweet character at a concentration of 250 ppm (mean value). The procedure, abridged: as §1
The species named for assay [20] is Homo sapiens. The assay is described as follows: Intensity calculated on a molar basis relative to a 0.25 M sucrose solution at a concentration of 250 ppm (mean value). Put shortly: as §5
The species named for assay [21] is Homo sapiens. The assay can be described thus: Salty character at a concentration of 250 ppm (mean value). The procedure, abridged: as §1
The species entered for assay [22] is Homo sapiens. The assay can be described thus: Other taste character at a concentration of 250 ppm (mean value). Put shortly:
as §1

The species entered for assay [23] is Homo sapiens. The assay can be described thus: Percentage of judgments reporting an aftertaste at a concentration of 250 ppm and character thereof. Put shortly: as §6
The species named for assay [24] is Homo sapiens. The assay can be described thus: Intensity calculated on a weight basis relative to an 85500 ppm sucrose solution at a concentration of 210 ppm (mean value). The procedure, abridged:
as §2

The species named for assay [25] is Homo sapiens. The assay is described as follows: Sour character at a concentration of 210 ppm (mean value).
Assay [26] is filed under the species Homo sapiens. The assay is described as follows: Bitter character at a concentration of 210 ppm (mean value). Put shortly: as §3
The species entered for assay [27] is Homo sapiens. The assay is described as follows: Other taste character at a concentration of 210 ppm (mean value). The procedure, abridged:
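Trained human panel tasted aqueous solutions of each compound. Aftertaste is scored as the percentage of judgments reporting one, with its character coded sweet (s), bitter (b) or bitter-sweet (bs).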

Assay [28] is filed under the species Homo sapiens. The assay can be described thus: Experimentally determined perceived intensity of compound at a concentration of 210 ppm (mean value). Put shortly:
as §4

The species entered for assay [29] is Homo sapiens. The assay is described as follows: Sweet / Bitter character at a concentration of 210 ppm (mean value); 0/100.
The species named for assay [30] is Homo sapiens. The assay can be described thus: Percentage of judgments reporting an aftertaste at a concentration of 210 ppm and character thereof. Put shortly: as §6
The species entered for assay [31] is Homo sapiens. The assay can be described thus: Sweet character at a concentration of 210 ppm (mean value).
Assay [32] is filed under the species Homo sapiens. The assay is described as follows: Intensity calculated on a molar basis relative to a 0.25 M sucrose solution at a concentration of 210 ppm (mean value). The procedure, abridged:
as §5

Assay [33] is filed under the species Homo sapiens. The assay is described as follows: Salty character at a concentration of 210 ppm (mean value).

Turning to `COc1ccc(CCC(=O)c2c(O)cc(OCCCP(=O)([O-])O)cc2O)cc1O.[K+]`, the Taste character in [1] was found to be 0; in assay [4], 7; in assay [7], 92; in [8] it was 80; in assay [10] it was 0; in assay [11], 13. Also, the Judgments stood at 100 in assay [2] and 12 in assay [6]. Also, the IW in assay [3] is recorded as 280. In assay [5], this compound had an IP of 0.83. The IM in [9] is listed as 380.
In the case of `COc1ccc(C2CC(=O)c3c(O)cc(OCC(=O)[O-])cc3O2)cc1O.[Na+]` (centres undefined), the Taste character in assay [1] worked out at 0; in [4], 78; in [13], 16; in [8], 15; in assay [10] it was 0; in assay [11], 7. Besides, the Judgments stood at 100 in [12] and 12 in [6]. Also, in assay [3], the IW is on record as 270. Also, in [5], the IP came to 0.79. The IM in [9] is reported as 300.
In the case of `COc1ccc(CCC(=O)c2c(O)cc(OCCC(O)C(=O)[O-])cc2O)cc1O.[Na+]` (centres undefined), the Taste character in [14] stood at 0; in assay [16], 8; in [18] it was 92; in assay [19], 92; in assay [21], 0; in assay [22], 0. The IW in assay [15] is given as 440. In assay [17], this compound came in with an IP of 1.28. Further, the Judgments in [6] is given as 4; in [23], 100. The IM in [20] was 550.
Consider `COc1ccc(CC/C(=N\O)c2c(O)cc(OCC(=O)[O-])cc2O)cc1O.[Na+]`, for which, in [24], the IW is listed as 110. For the same compound, the Taste character stood at 26 in assay [25]; 74 in assay [26]; 0 in [27]; 0 in [29]; 0 in assay [31]; 0 in [33]. The compound also showed an IP in [28] of 0.2. The Judgments was 12 in assay [6] and 0 in [30]. In addition, the IM in [32] is on record as 130.
